Source: ChEMBL document CHEMBL5724801, “EUbOPEN Chemogenomics Library - Multiplex” (2024)
Values joined by “and” are separate entries in the source; they are usually repeats but may differ in a detail not shown here. Identical values can stand only once.

Tested on: Fibroblast
Experiment: Multiplex assay against human fibroblast
Format: toxicity, cell-based
How it was run: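 Live cells carried four stains from seeding: Hoechst33342, BioTracker Green Microtubule Cytoskeleton Dye, MitoTracker Red and Annexin V Alexa Fluor 680. They were imaged on a CQ1 microscope at 37°C and 5% CO2 after compound addition. Using CellPathfinder machine-learning gating, cells were split into Hoechst high-intensity objects or normal cells, normal cells into healthy, pyknosed or fragmented nuclei, and pyknosed cells into mitotic or apoptotic; tubulin, mitochondrial-mass and membrane-permeability phenotypes are per cents of healthy-nucleus cells.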

[1] = 12 h, 1 µM, compound concentration 1 uM
[2] = 12 h, 10 µM, compound concentration 10 uM
[3] = 24 h, 1 µM, compound concentration 1 uM
[4] = 24 h, 10 µM, compound concentration 10 uM
[5] = 48 h, 1 µM, compound concentration 1 uM
[6] = 48 h, 10 µM, compound concentration 10 uM

C=CCN1C[C@H](C(=O)N(CCCN(C)C)C(=O)NCC)C[C@@H]2c3cccc4[nH]cc(c34)C[C@H]21 [CABERGOLINE]
Population Apoptotic (%) [1]: 69% and 35%
Population Fragmented Nuclei (%) [1]: 13% and 20%
Population Healthy Nuclei (%) [1]: 78% and 46%
Population Hoechst High Intensity Objects (%) [1]: 6%
Population Membrane Permeable-Phenotype (%) [1]: 0% and 4%
Population Mitochondria Different-Phenotype (%) [1]: 2% and 1%
Population Mitotic Cells (%) [1]: 30% and 64%
Population Normal (%) [1]: 93%
Population Tubulin-Different-Phenotype (%) [1]: 26% and 25%
Total Cell Count [1]: 186 and 144
Population Apoptotic (%) [2]: 50% and 35%
Population Fragmented Nuclei (%) [2]: 25% and 44%
Population Healthy Nuclei (%) [2]: 64% and 39%
Population Hoechst High Intensity Objects (%) [2]: 3% and 5%
Population Membrane Permeable-Phenotype (%) [2]: 0% and 6%
Population Mitochondria Different-Phenotype (%) [2]: 11% and 10%
Population Mitotic Cells (%) [2]: 50% and 64%
Population Normal (%) [2]: 96% and 94%
Population Pyknosed Nuclei (%) [2]: 10% and 16%
Population Tubulin-Different-Phenotype (%) [2]: 46% and 53%
Total Cell Count [2]: 248 and 178
Population Apoptotic (%) [3]: 68% and 44%
Population Fragmented Nuclei (%) [3]: 15% and 24%
Population Healthy Nuclei (%) [3]: 74% and 46%
Population Hoechst High Intensity Objects (%) [3]: 4% and 6%
Population Membrane Permeable-Phenotype (%) [3]: 1% and 3%
Population Mitochondria Different-Phenotype (%) [3]: 3%
Population Mitotic Cells (%) [3]: 31% and 55%
Population Normal (%) [3]: 95% and 93%
Population Pyknosed Nuclei (%) [3]: 10% and 29%
Population Tubulin-Different-Phenotype (%) [3]: 33% and 39%
Total Cell Count [3]: 198 and 132
Population Apoptotic (%) [4]: 73% and 43%
Population Fragmented Nuclei (%) [4]: 28% and 43%
Population Healthy Nuclei (%) [4]: 65% and 46%
Population Hoechst High Intensity Objects (%) [4]: 1% and 10%
Population Membrane Permeable-Phenotype (%) [4]: 0% and 2%
Population Mitochondria Different-Phenotype (%) [4]: 7% and 5%
Population Mitotic Cells (%) [4]: 26% and 56%
Population Normal (%) [4]: 98% and 89%
Population Pyknosed Nuclei (%) [4]: 5% and 9%
Population Tubulin-Different-Phenotype (%) [4]: 44% and 53%
Total Cell Count [4]: 274 and 181
Population Apoptotic (%) [5]: 56% and 58%
Population Fragmented Nuclei (%) [5]: 15% and 24%
Population Healthy Nuclei (%) [5]: 75% and 54%
Population Hoechst High Intensity Objects (%) [5]: 5% and 7%
Population Membrane Permeable-Phenotype (%) [5]: 0% and 6%
Population Mitochondria Different-Phenotype (%) [5]: 6% and 1%
Population Mitotic Cells (%) [5]: 43% and 41%
Population Normal (%) [5]: 94% and 92%
Population Pyknosed Nuclei (%) [5]: 8% and 21%
Population Tubulin-Different-Phenotype (%) [5]: 34% and 33%
Total Cell Count [5]: 189 and 156
Population Apoptotic (%) [6]: 72% and 46%
Population Fragmented Nuclei (%) [6]: 24% and 52%
Population Healthy Nuclei (%) [6]: 68% and 37%
Population Hoechst High Intensity Objects (%) [6]: 4% and 5%
Population Membrane Permeable-Phenotype (%) [6]: 1% and 6%
Population Mitochondria Different-Phenotype (%) [6]: 4% and 11%
Population Mitotic Cells (%) [6]: 27% and 53%
Population Normal (%) [6]: 95% and 94%
Population Pyknosed Nuclei (%) [6]: 6% and 9%
Population Tubulin-Different-Phenotype (%) [6]: 46% and 44%
Total Cell Count [6]: 282 and 170

COc1cc(N2CCN(C)CC2)ccc1Nc1nccc(-c2cn(C)c3cnccc23)n1
Population Apoptotic (%) [1]: 11.76% and 10%
Population Fragmented Nuclei (%) [1]: 12.81% and 10.18%
Population Healthy Nuclei (%) [1]: 70.44% and 80.97%
Population Hoechst High Intensity Objects (%) [1]: 0%
Population Membrane Permeable-Phenotype (%) [1]: 3.5% and 4.92%
Population Mitochondria Different-Phenotype (%) [1]: 9.79% and 6.56%
Population Mitotic Cells (%) [1]: 88.24% and 90%
Population Normal (%) [1]: 100%
Population Pyknosed Nuclei (%) [1]: 16.75% and 8.85%
Population Tubulin-Different-Phenotype (%) [1]: 16.78% and 35.52%
Total Cell Count [1]: 203 and 226
Population Apoptotic (%) [2]: 3.08% and 5.97%
Population Healthy Nuclei (%) [2]: 41.67% and 59.65%
Population Hoechst High Intensity Objects (%) [2]: 0%
Population Membrane Permeable-Phenotype (%) [2]: 13.85% and 8.82%
Population Mitochondria Different-Phenotype (%) [2]: 35.38% and 54.9%
Population Mitotic Cells (%) [2]: 96.92% and 94.03%
Population Normal (%) [2]: 100%
Population Pyknosed Nuclei (%) [2]: 41.67% and 39.18%
Population Tubulin-Different-Phenotype (%) [2]: 55.38% and 85.29%
Total Cell Count [2]: 156 and 171
Population Apoptotic (%) [3]: 21.74% and 7.69%
Population Fragmented Nuclei (%) [3]: 12.15% and 10.47%
Population Healthy Nuclei (%) [3]: 77.1% and 84.5%
Population Hoechst High Intensity Objects (%) [3]: 0%
Population Membrane Permeable-Phenotype (%) [3]: 4.85% and 5.05%
Population Mitochondria Different-Phenotype (%) [3]: 10.3% and 3.21%
Population Mitotic Cells (%) [3]: 78.26% and 92.31%
Population Normal (%) [3]: 100%
Population Pyknosed Nuclei (%) [3]: 10.75% and 5.04%
Population Tubulin-Different-Phenotype (%) [3]: 13.94% and 38.53%
Total Cell Count [3]: 214 and 258
Population Apoptotic (%) [4]: 5.77% and 8.77%
Population Healthy Nuclei (%) [4]: 47.62% and 66.67%
Population Hoechst High Intensity Objects (%) [4]: 0%
Population Membrane Permeable-Phenotype (%) [4]: 2.86% and 10.48%
Population Mitochondria Different-Phenotype (%) [4]: 41.43% and 41.13%
Population Mitotic Cells (%) [4]: 94.23% and 91.23%
Population Normal (%) [4]: 100%
Population Pyknosed Nuclei (%) [4]: 35.37% and 30.65%
Population Tubulin-Different-Phenotype (%) [4]: 70% and 74.19%
Total Cell Count [4]: 147 and 186
Population Fragmented Nuclei (%) [5]: 17.86% and 7.25%
Population Healthy Nuclei (%) [5]: 77.23% and 87.02%
Population Hoechst High Intensity Objects (%) [5]: 0%
Population Membrane Permeable-Phenotype (%) [5]: 0% and 1.75%
Population Mitochondria Different-Phenotype (%) [5]: 12.72% and 3.95%
Population Mitotic Cells (%) [5]: 100% and 66.67%
Population Normal (%) [5]: 100%
Population Pyknosed Nuclei (%) [5]: 4.91% and 5.73%
Population Tubulin-Different-Phenotype (%) [5]: 12.72% and 38.16%
Total Cell Count [5]: 224 and 262
Population Fragmented Nuclei (%) [6]: 16.88% and 21.97%
Population Healthy Nuclei (%) [6]: 73.75% and 64.57%
Population Hoechst High Intensity Objects (%) [6]: 0%
Population Membrane Permeable-Phenotype (%) [6]: 5.08% and 2.08%
Population Mitochondria Different-Phenotype (%) [6]: 31.36% and 25%
Population Mitotic Cells (%) [6]: 66.67% and 90%
Population Normal (%) [6]: 100%
Population Pyknosed Nuclei (%) [6]: 9.38% and 13.45%
Population Tubulin-Different-Phenotype (%) [6]: 44.92% and 80.56%
Total Cell Count [6]: 160 and 223

CC(C)[C@H](C(=O)Nc1ccc(C(=O)NO)cc1)c1ccccc1 [AR-42]
Population Apoptotic (%) [1]: 28.12% and 16.67%
Population Fragmented Nuclei (%) [1]: 8.81% and 7.87%
Population Healthy Nuclei (%) [1]: 74.61% and 85.39%
Population Hoechst High Intensity Objects (%) [1]: 0%
Population Membrane Permeable-Phenotype (%) [1]: 3.47% and 2.63%
Population Mitochondria Different-Phenotype (%) [1]: 4.17% and 7.89%
Population Mitotic Cells (%) [1]: 71.88% and 83.33%
Population Normal (%) [1]: 100%
Population Pyknosed Nuclei (%) [1]: 16.58% and 6.74%
Population Tubulin-Different-Phenotype (%) [1]: 4.17% and 7.24%
Total Cell Count [1]: 193 and 178
Population Apoptotic (%) [2]: 32% and 26.67%
Population Fragmented Nuclei (%) [2]: 10.88% and 4.5%
Population Healthy Nuclei (%) [2]: 76.17% and 88.74%
Population Hoechst High Intensity Objects (%) [2]: 0%
Population Membrane Permeable-Phenotype (%) [2]: 6.8% and 2.54%
Population Mitochondria Different-Phenotype (%) [2]: 5.44% and 5.58%
Population Mitotic Cells (%) [2]: 68% and 73.33%
Population Normal (%) [2]: 100%
Population Pyknosed Nuclei (%) [2]: 12.95% and 6.76%
Population Tubulin-Different-Phenotype (%) [2]: 7.48% and 5.58%
Total Cell Count [2]: 193 and 222
Population Apoptotic (%) [3]: 40% and 44.44%
Population Fragmented Nuclei (%) [3]: 11.98% and 8.95%
Population Healthy Nuclei (%) [3]: 80.21% and 86.32%
Population Hoechst High Intensity Objects (%) [3]: 0%
Population Membrane Permeable-Phenotype (%) [3]: 2.6% and 3.05%
Population Mitochondria Different-Phenotype (%) [3]: 2.6% and 3.66%
Population Mitotic Cells (%) [3]: 60% and 55.56%
Population Normal (%) [3]: 100%
Population Pyknosed Nuclei (%) [3]: 7.81% and 4.74%
Population Tubulin-Different-Phenotype (%) [3]: 1.95% and 1.83%
Total Cell Count [3]: 192 and 190
Population Apoptotic (%) [4]: 50% and 57.14%
Population Fragmented Nuclei (%) [4]: 11.56% and 10.3%
Population Healthy Nuclei (%) [4]: 79.19% and 83.69%
Population Hoechst High Intensity Objects (%) [4]: 0%
Population Membrane Permeable-Phenotype (%) [4]: 3.65% and 0%
Population Mitochondria Different-Phenotype (%) [4]: 4.38% and 6.67%
Population Mitotic Cells (%) [4]: 50% and 42.86%
Population Normal (%) [4]: 100%
Population Pyknosed Nuclei (%) [4]: 9.25% and 6.01%
Population Tubulin-Different-Phenotype (%) [4]: 3.65% and 2.56%
Total Cell Count [4]: 173 and 233
Population Apoptotic (%) [5]: 37.5% and 50%
Population Fragmented Nuclei (%) [5]: 15.15% and 11.46%
Population Healthy Nuclei (%) [5]: 76.77% and 82.29%
Population Hoechst High Intensity Objects (%) [5]: 0%
Population Membrane Permeable-Phenotype (%) [5]: 1.32% and 1.27%
Population Mitochondria Different-Phenotype (%) [5]: 19.74% and 7.59%
Population Mitotic Cells (%) [5]: 62.5% and 50%
Population Normal (%) [5]: 100%
Population Pyknosed Nuclei (%) [5]: 8.08% and 6.25%
Population Tubulin-Different-Phenotype (%) [5]: 2.63% and 3.8%
Total Cell Count [5]: 198 and 192
Population Apoptotic (%) [6]: 31.48% and 89.58%
Population Fragmented Nuclei (%) [6]: 17.84% and 9.95%
Population Healthy Nuclei (%) [6]: 52.97% and 64.92%
Population Hoechst High Intensity Objects (%) [6]: 0%
Population Membrane Permeable-Phenotype (%) [6]: 1.02% and 3.23%
Population Mitochondria Different-Phenotype (%) [6]: 21.43% and 8.06%
Population Normal (%) [6]: 100%
Population Pyknosed Nuclei (%) [6]: 29.19% and 25.13%
Total Cell Count [6]: 185 and 191
